From ChEMBL document CHEMBL1155568, “Biological characterization of fusapyrone and deoxyfusapyrone, two bioactive secondary metabolites of Fusarium semitectum” (J Nat Prod, 2000)
Calls of active or inactive are those of the source. The calls are words filed in the database; no cut-off is given here.

Columns and labels:
[1] = system: Nakaseomyces glabratus; experiment: Antifungal activity against Candida glabrata at 50 ug/disk by paper disk method; assay type: functional, organism-based
[2] = system: Candida albicans; experiment: Antifungal activity against Candida albicans Y01009 after 24 hrs by broth micromethod assay; assay type: functional
Outline: (§1)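 Broth microdilution in YNB with 0.5% glucose, phosphate buffer pH 7, using ten 2-fold dilutions (50-0.097 µg/mL). Inoculum from 24-48 h Sabouraud agar cultures, final 5 × 10^2 cells for C. albicans and C. kefyr, 5 × 10^3 cells/conidia for C. glabrata, Cryptococcus neoformans and Aspergillus. Incubated at 35 °C up to 72 h, read every 24 h. MIC is the complete absence of growth versus medium controls.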

[3] = system: Penicillium verrucosum; experiment: Antifungal activity against Penicillium verrucosum ITEM 439 at 15 ug/disk by paper disk method; assay type: functional; conditions: read-out: IZ
Outline: (§2)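 Agar overlay disk diffusion on plant-derived filamentous fungi and yeasts: 0.7% water-agar seeded with 10^4 conidia/mL or a yeast cell suspension, poured over PDA. 6-mm cellulose disks were loaded from methanolic solutions and air-dried, with nystatin as comparator. Plates ran 24-72 h at 25 °C; inhibition halo was measured over three disks. Agar beneath disks was subcultured on PDA to separate fungicidal from fungistatic, scored in four classes; run twice, averaged.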

[4] = system: Candida albicans; experiment: Antifungal activity against Candida albicans at 50 ug/disk by paper disk method; assay type: functional, organism-based
[5] = system: Rhodotorula mucilaginosa; experiment: Antifungal activity against Rhodotorula pilimanae at 15 ug/disk by […]; assay type: functional; conditions: read-out: IZ
[6] = system: Ascochyta rabiei; experiment: Antifungal activity against Ascochyta rabiei ITEM 466 at 5 ug/disk by paper disk method; assay type: functional, organism-based
Outline: (§3)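 Agar diffusion: a 0.7% water-agar overlay carrying 10^4 conidia/mL (or yeast cells) is poured on PDA. 6-mm cellulose disks loaded with methanolic compound at 5 or 15 µg/disk are air-dried and applied, with nystatin as comparator. Plates incubated 24-72 h at 25 °C; inhibition halo diameter read from three disks. Agar under each disk is subcultured on PDA to score fungicidal/fungistatic effect. Experiment run twice and averaged.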

[7] = system: Wickerhamomyces anomalus; experiment: Antifungal activity against Pichia anomala ITEM 1661 at 15 ug/disk by paper disk method; assay type: functional; conditions: Hansenula anomala; read-out: IZ; outline: as §2
[8] = system: Fusarium incarnatum; experiment: Antifungal activity against Fusarium semitectum ITEM 393 at 15 ug/disk by paper disk method; assay type: functional; conditions: read-out: IZ; outline: as §3
[9] = system: Candida albicans; experiment: Antifungal activity against Candida albicans 1 after 24 hrs by broth micromethod assay; assay type: functional; outline: as §1
[10] = system: Solanum lycopersicum; experiment: Phytotoxicity in tomato leaf assessed as chlorosis in the leaf at 10^-4 M by tomato cutting assay; assay type: organism-based; conditions: in vivo, 100 µM
Outline: (§4)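 Young greenhouse tomato plants were cut, and the stems were immersed in toxin solutions (MeOH stock diluted with water; 10^-3 to 10^-6 M). They were held 24 h at 22 °C under a 12-h photoperiod, then moved to distilled water for 48 h more, and symptoms were scored visually.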

[11] = system: Saccharomyces cerevisiae; experiment: Antifungal activity against Saccharomyces cerevisiae ITEM 1633 at 15 ug/disk by paper disk method; assay type: functional; conditions: read-out: IZ; outline: as §2
[12] = system: Alternaria alternata; experiment: Antifungal activity against Alternaria alternata ITEM 750 at 15 ug/disk by paper disk method; assay type: functional; conditions: read-out: IZ; outline: as §3
[13] = system: Alternaria alternata; experiment: Antifungal activity against Alternaria alternata ITEM 526 at 15 ug/disk by paper disk method; assay type: functional; conditions: read-out: IZ; outline: as §3
[14] = system: Kluyveromyces marxianus; experiment: Antifungal activity against Candida kefyr Y0601 after 24 hrs by broth micromethod assay; assay type: functional; outline: as §1
[15] = system: Meyerozyma guilliermondii; experiment: Antifungal activity against Candida guilliermondii ITEM 1638 at 15 ug/disk by paper disk method; assay type: functional; conditions: read-out: IZ; outline: as §3
[16] = system: Fusarium oxysporum f. sp. lycopersici; experiment: Antifungal activity against Fusarium oxysporum f. sp. lycopersici ITEM 1462 at 15 ug/disk by paper disk method; assay type: functional; conditions: read-out: IZ; outline: as §3
[17] = system: Priestia megaterium; experiment: Antimicrobial activity against Bacillus megaterium at 30 ug/disk by agar diffusion method; assay type: functional, organism-based
[18] = system: Alternaria alternata; experiment: Antifungal activity against Alternaria alternata ITEM 468 at 15 ug/disk by paper disk method; assay type: functional; conditions: read-out: IZ; outline: as §3
[19] = (§5) Toxicity against Artemia salina larvae; assay type: organism-based; conditions: in vivo
Outline: (§6)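 Quadruplicate wells; mortality counted after 24 and 36 h at 27 °C. LC50 from probit analysis of dose-mortality data from six independent experiments.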

[20] = system: Cryptococcus neoformans; experiment: Antifungal activity against Cryptococcus neoformans 14 after 48 hrs by broth micromethod assay; assay type: functional; outline: as §1
[21] = system: Cryptococcus neoformans; experiment: Antifungal activity against Cryptococcus neoformans 14 after 24 hrs by broth micromethod assay; assay type: functional; outline: as §1
[22] = system: Nakaseomyces glabratus; experiment: Antifungal activity against Candida glabrata 12 after 24 hrs by broth micromethod assay; assay type: functional; outline: as §1
[23] = system: Solanum lycopersicum; experiment: Stimulation of root elongation in tomato at 10^-4 M; assay type: functional, organism-based
Outline: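 Tomato seeds were surface-sterilized in 4% NaClO for 10 min and pregerminated 3 days in the dark. They were then placed 10 per dish on filter paper wetted with 2 mL of compound in 1% MeOH (10^-4 or 10^-5 M) and held 4 days at 25 °C under a 12-h photoperiod. Shoot and rootlet lengths were measured against control; done in triplicate, repeated once.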

[24] = system: Aspergillus flavus; experiment: Antifungal activity against Aspergillus flavus ITEM 9 at 15 ug/disk by paper disk method; assay type: functional; conditions: read-out: IZ; outline: as §3
[25] = system: Solanum lycopersicum; experiment: Phytotoxicity in tomato stem assessed as chlorosis in the leaf at 10^-3 M by tomato cutting assay; assay type: organism-based; conditions: in vivo, 1000 µM; outline: as §4
[26] = system: Aspergillus parasiticus; experiment: Antifungal activity against Aspergillus parasiticus ITEM 11 at 15 ug/disk by paper disk method; assay type: functional; conditions: read-out: IZ; outline: as §3
[27] = system: Cicer arietinum; experiment: Phytotoxicity in chickpea leaf assessed as necrosis in the leaf at 10^-3 M by leaf puncture assay; assay type: organism-based; conditions: in vivo, 1000 µM
Outline: (§7)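 Tomato and chickpea leaves were punctured and treated with toxin dissolved in MeOH and diluted with water (final 4% MeOH), tested from 10^-2 to 10^-7 M. Chlorosis and necrosis were recorded visually as spot symptoms.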

[28] = system: Penicillium brevicompactum; experiment: Antifungal activity against Penicillium brevicompactum ITEM 449 at 15 ug/disk by paper disk method; assay type: functional; conditions: read-out: IZ; outline: as §2
[29] = system: Fusarium oxysporum; experiment: Antifungal activity against Fusarium oxysporum ITEM 1462 at 15 ug/disk by paper disk method; assay type: functional; conditions: read-out: IZ; outline: as §3
[30] = system: Cryptococcus neoformans; experiment: Antifungal activity against Cryptococcus neoformans 13 after 24 hrs by broth micromethod assay; assay type: functional; outline: as §1
[31] = system: Nakaseomyces glabratus; experiment: Antifungal activity against Candida glabrata 12 after 48 hrs by broth micromethod assay; assay type: functional; outline: as §1
[32] = system: Solanum lycopersicum; experiment: Phytotoxicity in tomato leaf assessed as necrosis in the leaf at 10^-3 M by leaf puncture assay; assay type: organism-based; conditions: in vivo, 1000 µM; outline: as §7
[33] = system: Kluyveromyces marxianus; experiment: Antifungal activity against Candida kefyr Y0601 after 72 hrs by broth micromethod assay; assay type: functional; outline: as §1
[34] = system: Penicillium verrucosum; experiment: Antifungal activity against Penicillium verrucosum ITEM 439 at 5 ug/disk by paper disk method; assay type: functional, organism-based; outline: as §2
[35] = system: Botrytis cinerea; experiment: Antifungal activity against Botrytis cinerea ITEM 966 at 5 ug/disk by paper disk method; assay type: functional, organism-based; outline: as §3
[36] = system: Artemia salina; experiment: as §5; assay type: organism-based; conditions: in vivo; outline: as §6
[37] = system: Solanum lycopersicum; experiment: Phytotoxicity in tomato leaf assessed as necrosis in the leaf at 10^-2 M by leaf puncture assay; assay type: organism-based; conditions: in vivo; outline: as §7
[38] = system: Kluyveromyces marxianus; experiment: Antifungal activity against Candida kefyr Y0601 after 48 hrs by broth micromethod assay; assay type: functional; outline: as §1
[39] = system: Kluyveromyces marxianus; experiment: Antifungal activity against Candida kefyr at 50 ug/disk by paper disk method; assay type: functional, organism-based

## CCCCCCC(C)C/C(C)=C\C(C)/C=C(C)/C=C/C(O)C(C)(C)c1cc(O)c([C@@H]2O[C@@H](CO)C[C@@H](O)[C@@H]2O)c(=O)o1 (stereo partly drawn) [DEXOYFUSAPYRONE]
[1]
  Activity: inactive
[2]
  Activity: >50 µg/mL
[3]
  zone of inhibition at 15 µg/disc: 11 mm
[4]
  Activity: inactive
[5]
  zone of inhibition at 15 µg/disc: 0 mm
[6]
  Activity: Active
[7]
  zone of inhibition at 15 µg/disc: 0 mm
[8]
  zone of inhibition at 15 µg/disc: 8 mm
[9]
  Activity: >50 µg/mL
[10]
  Activity: Active
[11]
  zone of inhibition at 15 µg/disc: 0 mm
[12]
  zone of inhibition at 15 µg/disc: 10.5 mm
[13]
  zone of inhibition at 15 µg/disc: 11.7 mm
[14]
  Activity: >50 µg/mL
[15]
  zone of inhibition at 15 µg/disc: 0 mm
[16]
  zone of inhibition at 15 µg/disc: 4 mm
[17]
  Activity: inactive
[18]
  zone of inhibition at 15 µg/disc: 10.8 mm
[19]
  LC50: 37.1 µM
[20]
  Activity: 3.12 µg/mL
[21]
  Activity: 3.12 µg/mL
[22]
  Activity: >50 µg/mL
[23]
  Activity: Active
[24]
  zone of inhibition at 15 µg/disc: 12.4 mm
[25]
  Activity: Not Active
[26]
  zone of inhibition at 15 µg/disc: 12.7 mm
[27]
  Activity: Active
[28]
  zone of inhibition at 15 µg/disc: 10.5 mm
[29]
  zone of inhibition at 15 µg/disc: 0 mm
[30]
  Activity: 6.25 µg/mL

## CCCCCCC(C)C/C(C)=C\C(/C=C(C)/C=C/C(O)C(C)(C)c1cc(O)c([C@@H]2O[C@@H](CO)C[C@@H](O)[C@@H]2O)c(=O)o1)CO (stereo partly drawn) [FUSAPYRONE]
[31]
  Activity: >50 µg/mL
[32]
  Activity: Active
[1]
  Activity: inactive
[2]
  Activity: >50 µg/mL
[3]
  zone of inhibition at 15 µg/disc: 29.7 mm
[4]
  Activity: inactive
[5]
  zone of inhibition at 15 µg/disc: 0 mm
[6]
  Activity: Active
[7]
  zone of inhibition at 15 µg/disc: 0 mm
[33]
  Activity: 3.12 µg/mL
[8]
  zone of inhibition at 15 µg/disc: 28.7 mm
[9]
  Activity: >50 µg/mL
[10]
  Activity: Active
[11]
  zone of inhibition at 15 µg/disc: 0 mm
[12]
  zone of inhibition at 15 µg/disc: 18.7 mm
[13]
  zone of inhibition at 15 µg/disc: 20.3 mm
[14]
  Activity: 0.78 µg/mL
[15]
  zone of inhibition at 15 µg/disc: 0 mm
[16]
  zone of inhibition at 15 µg/disc: 30 mm
[34]
  Activity: inactive
[17]
  Activity: inactive
[18]
  zone of inhibition at 15 µg/disc: 18.8 mm
[35]
  Activity: inactive
[36]
  Activity: Not Active
[37]
  Activity: Active
[20]
  Activity: 3.12 µg/mL
[21]
  Activity: 3.12 µg/mL
[22]
  Activity: >50 µg/mL
[23]
  Activity: Active
[24]
  zone of inhibition at 15 µg/disc: 27.3 mm
[25]
  Activity: Not Active
[38]
  Activity: 1.56 µg/mL
[26]
  zone of inhibition at 15 µg/disc: 27.5 mm
[27]
  Activity: Active
[28]
  zone of inhibition at 15 µg/disc: 30 mm
[29]
  zone of inhibition at 15 µg/disc: 28.3 mm
[39]
  Activity: Active
[30]
  Activity: 6.25 µg/mL
